Converted amounts (≈) assume the structure as drawn. The source made the active and inactive calls. The calls are words filed in the database; no cut-off is given here.
Key:
A549/TR = assay: Cytotoxicity against human A549/TR cells assessed as reduction in cell viability after 72 hrs by MTT assay; type: functional, cell-based
In short: (§1)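 Cells seeded per well at 5 X 10^3 (PC3MLN4, A549, Calu1, H157, A549-TR), 6 X 10^3 (PC3) or 8 X 10^3 (SKOV3). SKOV3 grown in McCoy's 5A, others in RPMI-1640, 10% FBS. Next day 2X drug added, 3.2 nM-50 µM five-fold dilutions, 72 hr.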

[1] = Cytotoxicity against human PC3MLN4 cells assessed as cell viability at 10 uM after 72 hrs by MTT assay relative to control; type: functional; details: read-out: Activity
A549 [2] = assay: Cytotoxicity against human A549 cells assessed as cell viability at 10 uM after 72 hrs by MTT assay relative to control; type: functional; details: A549, 72 h, read-out: Activity
PC-3 [3] = assay: Cytotoxicity against human PC3 cells assessed as cell viability at 10 uM after 72 hrs by MTT assay relative to control; type: functional; details: PC-3, 72 h, read-out: Activity
A549 [4] = assay: Cytotoxicity against human A549 cells assessed as cell viability at 1 uM after 72 hrs by MTT assay relative to control; type: functional; details: A549, 72 h, read-out: Activity
PC-3 [5] = assay: Cytotoxicity against human PC3 cells assessed as cell viability at 1 uM after 72 hrs by MTT assay relative to control; type: functional; details: PC-3, 72 h, read-out: Activity
[6] = Cytotoxicity against human PC3MLN4 cells assessed as cell viability at 1 uM after 72 hrs by MTT assay relative to control; type: functional; details: read-out: Activity
[7] = Kinetic solubility in pH 7.4 PBS buffer sonicated for 30 mins by HPLC-UV method
[8] = Antitumor activity against human PC3MLN4 cells xenografted in nude mouse assessed as reduction in tumor volume at 30 mg/kg, ip administered every other day 3 times per week for 2 weeks; type: functional
In short: (§2)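 PC3MLN4 cells (1 X 10^6) in growth factor reduced Matrigel/HBSS injected subcutaneously between the scapulae of athymic nude mice. Dosing began day 13 at tumor volume about 35 mm3. Randomized groups of 4-5 mice got 30 mg/kg IP in 5% DMSO/HBSS, or vehicle alone. Tumor (calipers) and body weight measured on dosing days and 3 days after last dose. Mean ± SEM, t-test.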

Mus musculus = assay: Toxicity in nude mouse xenografted with human PC3MLN4 cells assessed as reduction in body weight at 30 mg/kg, ip administered every other day 3 times per week for 2 weeks measured 3 times per week during compound dosing relative to control; type: organism-based; design: scale not given: the % may be the effect or the level left; details: in vivo, 336 h; in short: as §2
Homo sapiens [9] = species on record: Homo sapiens; assay: Cell cycle arrest in human PC3MLN4 cells assessed as accumulation at G2/M phase at 1 uM after 24 hrs by propidium iodide staining based flow cytometry; type: functional
In short: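 PC3MLN4 cells seeded 3 X 10^5/well, next day treated 24 hr at 1 µM, nocodazole 1 µM as control. Floating and adherent cells pooled, fixed in cold 70% ethanol 30 min, then PI plus RNase A for 30 min. 15 X 10^3 cells acquired by FACS. G1/S/G2 fractions from Dean-Jett-Fox fit.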

Homo sapiens [10] = species on record: Homo sapiens; assay: Upregulation of Cyclin-B1 protein expression in human PC3MLN4 cells at 1 uM after 24 hrs by Western blot method; type: functional, cell-based
In short: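 PC3MLN4 cells were treated 24 hr and lysed in 50 mM Tris pH 7.5, 150 mM NaCl, 10 mM NaF, 0.5% NP40 with protease inhibitors. Equal protein (BCA) was run on SDS-PAGE and transferred to nitrocellulose, then blocked in 5% milk/TBST. Blots were probed for cyclin B1 with GAPDH as loading control, using HRP secondary and ECL.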

A549 [11] = assay: Cytotoxicity against human A549 cells assessed as reduction in cell viability after 72 hrs by MTT assay; type: functional, cell-based; details: A549, 72 h; in short: as §1
Homo sapiens [12] = species on record: Homo sapiens; assay: Disruption of microtubule dynamics in human PC3MLN4 cells at 1 uM after 48 hrs by immunofluorescence microscopic method; type: cell-based
In short: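 PC3MLN4 cells on coverslips were treated 48 hr at 1 µM. They were fixed in 4% PFA 15 min and permeabilized in 0.2% Triton X-100 8 min. Blocking was 2% goat serum/2% BSA 1 hr. Anti-α-tubulin 1:200 for 1 hr was followed by Alexa Fluor 488 secondary 1:400 for 45 min, with DAPI 500 nM counterstain and imaging at 100X and 200X.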

Calu-1 = assay: Cytotoxicity against human Calu1 cells assessed as reduction in cell viability after 72 hrs by MTT assay; type: functional, cell-based; details: Calu-1, 72 h; in short: as §1
NCI-H157 = assay: Cytotoxicity against human NCI-H157 cells assessed as reduction in cell viability after 72 hrs by MTT assay; type: functional, cell-based; details: NCI-H157, 72 h; in short: as §1
physchem = details: PBS buffer, pH 7.4
[13] = Cytotoxicity against human PC3MLN4 cells assessed as reduction in cell viability after 72 hrs by MTT assay; type: functional, cell-based; in short: as §1
PC-3 [14] = assay: Cytotoxicity against human PC3 cells assessed as reduction in cell viability after 72 hrs by MTT assay; type: functional, cell-based; details: PC-3, 72 h; in short: as §1
SK-OV-3 = assay: Cytotoxicity against human SKOV3 cells assessed as reduction in cell viability after 72 hrs by MTT assay; type: functional, cell-based; details: SK-OV-3, 72 h; in short: as §1
[15] = Cytotoxicity against human PC3MLN4 cells assessed as reduction in cell viability after 48 hrs by cyquant reagent based fluorescence spectrometric assay; type: functional
In short: (§3)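 3 X 10^5 cells per well seeded overnight, then exposed 48 hr. Cells harvested, washed, frozen at -80 °C overnight, thawed, and CyQuant reagent added with fluorescence read at 485 nm. Survival as % of vehicle-treated cells. EC50 (50% survival reduction) by median-dose effect analysis.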

PC-3M = assay: Cytotoxicity against human PC3M cells assessed as reduction in cell viability after 48 hrs by cyquant reagent based fluorescence spectrometric assay; type: functional; in short: as §3
[16] = Selectivity ratio of EC50 for cytotoxicity against human PC3M cells to EC50 for cytotoxicity against human PC3MLN4 cells; type: functional

Row | SMILES | viability at 10 µM [1] [%] | viability at 10 µM (A549 [2]) [%] | viability at 10 µM (PC-3 [3]) [%] | viability at 1 µM (A549 [4]) [%] | viability at 1 µM (PC-3 [5]) [%] | viability at 1 µM [6] [%] | also measured
1 | CC(=O)O[C@H]1C(=O)[C@@]2(C)[C@H]([C@H](OC(=O)c3ccccc3)[C@]3(O)C[C@H](OC(=O)[C@H](O)[C@@H](NC(=O)c4ccccc4)c4ccccc4)C(C)=C1C3(C)C)[C@]1(OC(C)=O)CO[C@@H]1C[C@@H]2O [PACLITAXEL] |  |  |  |  |  |  | EC50 (A549/TR): 10300 nM
2 | CN(C)CCCOC(=O)Nc1nc2cc(C(=O)c3ccc(F)cc3)ccc2[nH]1 | 91 | 88.1 | 86.5 | 85.4 | 105 | 87.3 | 
3 | CN(C)CCOC(=O)Nc1nc2cc(C(=O)c3ccc(F)cc3)ccc2[nH]1 | 97.2 | 80.4 | 90.9 | 89.4 | 91.2 | 84.6 | 
4 | COC(=O)Nc1nc2cc(C(=O)c3ccc(N(C)C4COC4)cc3)ccc2[nH]1 | 23.2 | 42.2 | 33.6 | 50.2 | 44.5 | 34.9 | solubility kinetic at 0.5 h [7]: 253 µM (≈ 96.2 µg/mL); T/C [8]: 0.36; Activity (Mus musculus): Non-Toxic; Activity (Homo sapiens [9]): Active; Activity (Homo sapiens [10]): Active; EC50 (A549 [11]): 1400 nM; Activity (Homo sapiens [12]): Active; EC50 (Calu-1): 1600 nM; EC50 (NCI-H157): 2400 nM; solubility thermodynamic at 24 h (physchem): 361 µM (≈ 137 µg/mL); EC50 [13]: 900 nM; EC50 (A549/TR): 3800 nM; EC50 (PC-3 [14]): 1600 nM; EC50 (SK-OV-3): 1000 nM
5 | CCCSc1ccc2[nH]c(NC(=O)OCCN(C)C)nc2c1 | 42.8 | 51.8 | 37.9 | 75.5 | 82.5 | 92.7 | 
6 | CCCSc1ccc2[nH]c(NC(=O)OCCCN(C)C)nc2c1 | 88.6 | 89.9 | 78.2 | 83.8 | 95.5 | 86.7 | 
7 | CCCSc1ccc2[nH]c(NC(=O)OCC3(C)COC3)nc2c1 | 89.7 | 87.6 | 79.2 | 83.1 | 87.2 | 87.6 | 
8 | COC(=O)Nc1nc2cc(Oc3cccc(N4CCN(C)CC4)c3)ccc2[nH]1 | 33.4 | 47.5 | 32.2 | 77 | 73.1 | 86.3 | 
9 | COC(=O)Nc1nc2cc(C(=O)c3ccccc3)ccc2[nH]1 [MEBENDAZOLE] | 24.9 | 50.8 | 35.8 | 61.5 | 63.4 | 53.9 | T/C [8]: 0.31; Activity (Homo sapiens [9]): inactive; EC50 (A549 [11]): 900 nM; EC50 [15]: 700 nM; Activity (Homo sapiens [12]): Active; EC50 (Calu-1): 1100 nM; EC50 (NCI-H157): 3500 nM; EC50 [13]: 500 nM; EC50 (A549/TR): 1700 nM; EC50 (PC-3 [14]): 1100 nM; EC50 (PC-3M): 1210 nM; EC50 (SK-OV-3): 500 nM
10 | COC(=O)Nc1nc2cc(Oc3cccc(N4CCN(C)CC4)n3)ccc2[nH]1 | 74 | 72.6 | 52.1 | 87.8 | 98.1 | 83 | 
11 | COC(=O)Nc1nc2ccc(C(=O)c3ccccc3)cc2[nH]1 [MEBENDAZOLE] |  |  |  |  |  |  | Activity (Mus musculus): 5%
12 | CN(C)CCOC(=O)Nc1nc2cc(C(=O)c3ccccc3)ccc2[nH]1 | 98.8 | 89.6 | 92.6 | 94.4 | 97.3 | 101 | 
13 | COC(=O)Nc1nc2cc(C(=O)c3cccs3)ccc2[nH]1 |  |  |  |  |  |  | Activity (Homo sapiens [10]): Active; Activity (Homo sapiens [12]): Active
14 | COC(=O)Nc1nc2cc(C(=O)c3ccccc3N(C)C3COC3)ccc2[nH]1 | 38.4 | 46.8 | 54.8 | 99 | 101 | 100 | 
15 | COC(=O)Nc1nc2cc(Sc3ccccc3)ccc2[nH]1 [FENBENDAZOLE] |  |  |  |  |  |  | Ratio EC50 [16]: 2; EC50 [15]: 910 nM; EC50 (PC-3M): 2600 nM
16 | O=C(Nc1nc2cc(C(=O)c3ccccc3)ccc2[nH]1)OC1COC1 | 66.8 | 62 | 65.5 | 68 | 90.9 | 70.6 | 
17 | O=C(Nc1nc2cc(Sc3ccccc3)ccc2[nH]1)OC1COC1 | 79.1 | 74.8 | 87.8 | 75 | 107 | 80.2 | 
18 | CN(C)CCOC(=O)Nc1nc2cc(Sc3ccccc3)ccc2[nH]1 | 36.6 | 39.2 | 35 | 91.8 | 88.9 | 98.1 | 
19 | CCCSc1ccc2[nH]c(NC(=O)OC)nc2c1 [ALBENDAZOLE] |  |  |  |  |  |  | Ratio EC50 [16]: 2; EC50 [15]: 580 nM; EC50 (PC-3M): 1150 nM
20 | COC(=O)Nc1nc2cc(C(=O)c3ccc(F)cc3)ccc2[nH]1 [FLUBENDAZOLE] |  |  |  |  |  |  | Ratio EC50 [16]: 2; EC50 [15]: 670 nM; EC50 (PC-3M): 1430 nM
21 | CCCSc1ccc2[nH]c(NC(=O)OC3COC3)nc2c1 | 83.8 | 79.2 | 84.5 | 73.2 | 95.2 | 88.3 | 
